Measurements reported in publication PMC6424611 (Journal of molecular biology, 2019).
Residue numbers refer to the chain shown, from its start. Names and notes keep the numbering of the source.

B1: ΔC1: RSK1 with the last C-terminal residue truncated (1–734), no functional PBM (protein)
chain: MPLAQLKEPWPLMELVPLDPENGQTSGEEAGLQPSKDEGVLKEISITHHVKAGSEKADPSHFELLKVLGQGSFGKVFLVRKVTRPDSGHLYAMKVLKKATLKVRDRVRTKMERDILADVNHPFVVKLHYAFQTEGKLYLILDFLRGGDLFTRLSKEVMFTEEDVKFYLAELALGLDHLHSLGIIYRDLKPENILLDEEGHIKLTDFGLSKEAIDHEKKAYSFCGTVEYMAPEVVNRQGHSHSADWWSYGVLMFEMLTGSLPFQGKDRKETMTLILKAKLGMPQFLSTEAQSLLRALFKRNPANRLGSGPDGAEEIKRHVFYSTIDWNKLYRREIKPPFKPAVAQPDDTFYFDTEFTSRTPKDSPGIPPSAGAHQLFRGFSFVATGLMEDDGKPRAPQAPLHSVVQQLHGKNLVFSDGYVVKETIGVGSYSECKRCVHKATNMEYAVKVIDKSKRDPSEEIEILLRYGQHPNIITLKDVYDDGKHVYLVTELMRGGELLDKILRQKFFSEREASFVLHTIGKTVEYLHSQGVVHRDLKPSNILYVDESGNPECLRICDFGFAKQLRAENGLLMTPCYTANFVAPEVLKRQGYDEGCDIWSLGILLYTMLAGYTPFANGPSDTPEEILTRIGSGKFTLSGGNWNTVSETAKDLVSKMLHVDPHQRLTAKQVLQHPWVTQKDKLPQSQLSHQDLQLVKGAMAATYSALNSSKPTPQLKPIESSILAQRRVRKLPSTT
modifications: left off: SmBiT, N-terminal, kept
B2: WT: full-length wild type RSK1 (1–735) (protein)
chain: MPLAQLKEPWPLMELVPLDPENGQTSGEEAGLQPSKDEGVLKEISITHHVKAGSEKADPSHFELLKVLGQGSFGKVFLVRKVTRPDSGHLYAMKVLKKATLKVRDRVRTKMERDILADVNHPFVVKLHYAFQTEGKLYLILDFLRGGDLFTRLSKEVMFTEEDVKFYLAELALGLDHLHSLGIIYRDLKPENILLDEEGHIKLTDFGLSKEAIDHEKKAYSFCGTVEYMAPEVVNRQGHSHSADWWSYGVLMFEMLTGSLPFQGKDRKETMTLILKAKLGMPQFLSTEAQSLLRALFKRNPANRLGSGPDGAEEIKRHVFYSTIDWNKLYRREIKPPFKPAVAQPDDTFYFDTEFTSRTPKDSPGIPPSAGAHQLFRGFSFVATGLMEDDGKPRAPQAPLHSVVQQLHGKNLVFSDGYVVKETIGVGSYSECKRCVHKATNMEYAVKVIDKSKRDPSEEIEILLRYGQHPNIITLKDVYDDGKHVYLVTELMRGGELLDKILRQKFFSEREASFVLHTIGKTVEYLHSQGVVHRDLKPSNILYVDESGNPECLRICDFGFAKQLRAENGLLMTPCYTANFVAPEVLKRQGYDEGCDIWSLGILLYTMLAGYTPFANGPSDTPEEILTRIGSGKFTLSGGNWNTVSETAKDLVSKMLHVDPHQRLTAKQVLQHPWVTQKDKLPQSQLSHQDLQLVKGAMAATYSALNSSKPTPQLKPIESSILAQRRVRKLPSTTL
modifications: left off: SmBiT, N-terminal, kept
B3: L714E: RSK1 mutant; eliminates the interaction between ERK and RSK (protein)
chain: B2 chain with L714E
modifications: left off: SmBiT, N-terminal, kept

Columns and labels:
ARHGEF12 = assay: NanoBiT protein-protein interaction assay; type: cell-based, human; conditions: full-length proteins, serum-starved HEK293T, n=6, vs WT RSK1
In short: (§1)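 Full-length RSK1 (N-terminal SmBiT) is paired with an N-terminal LgBiT fusion of the partner: ARHGEF12 isoform 2, GOPC isoform 2, PARD3B 1–913, or SYNJ2BP. Sensors are transiently co-expressed in HEK293T cells, which are serum-starved for 20 h from 4 h post-transfection and assayed with Nano-Glo at 24 h. Steady-state signal is referenced to the wild-type pair. For the EGF response (20 ng/ml, 60 min), signal is normalized to initial luminescence and to unstimulated furimazine decay. At least 6 replicates.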

SYNJ2BP = assay: NanoBiT protein-protein interaction assay; type: cell-based, human; conditions: full-length proteins, serum-starved HEK293T, n=6, vs WT RSK1
In short: as §1

GOPC = assay: NanoBiT protein-protein interaction assay; type: cell-based, human; conditions: full-length proteins, serum-starved HEK293T, n=6, vs WT RSK1
In short: as §1

MAGI1 = assay: NanoBiT protein-protein interaction assay; type: cell-based, human; conditions: full-length proteins, serum-starved HEK293T, n=6, vs WT RSK1
In short: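 Full-length RSK1 (N-terminal SmBiT) is co-expressed with full-length MAGI1–LgBiT in HEK293T cells by FuGene HD transfection, then serum-starved for 20 h in CO2-independent medium. Cells are read with Nano-Glo 24 h post-transfection. Steady-state luminescence of mutant sensors is referenced to the wild-type pair. For the 20 ng/ml EGF response, signal is followed for 60 min and normalized to initial luminescence and to furimazine decay in unstimulated cells. At least 6 biological replicates.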

RhoA = assay: G-LISA RhoA activation assay; type: cell-based; conditions: RSK1/2 knockout HEK293T, n=4; for serum-stimulated RhoA activity: serum-starved, 20% serum 5 min
PARD3B = assay: NanoBiT protein-protein interaction assay; type: cell-based, human; conditions: PARD3B 1–913, serum-starved HEK293T, n=6, vs WT RSK1
In short: as §1

Molecule	steady-state luminescence of interaction sensor (ARHGEF12)	steady-state luminescence of interaction sensor (SYNJ2BP)	steady-state luminescence of interaction sensor (GOPC)	steady-state luminescence of interaction sensor (MAGI1)	serum-stimulated RhoA activity (RhoA)	steady-state luminescence of interaction sensor (PARD3B)	basal RhoA activity (RhoA; transfected)
B1	significantly reduced the luminescent signal	significantly reduced the luminescent signal	significantly reduced the luminescent signal	significantly reduced the luminescent signal	only minor increment	significantly reduced the luminescent signal	–
B2	high luminescence signals	high luminescence signals	high luminescence signals	high luminescence signals	increased RhoA activity	high luminescence signals	increased level of basal RhoA activity
B3	–	decreased the luminescence outputs	–	–	–	decreased the luminescence outputs	–
